ChEMBL document CHEMBL2029221, “Acylprolinamides: a new class of peptide deformylase inhibitors with in vivo antibacterial activity” (Bioorg Med Chem Lett, 2012)
≈ marks a conversion by molar mass, not a printed value.

Assays:
Haemophilus influenzae = assay: Antibacterial activity against Haemophilus influenzae Q1 by broth microdilution method; format: functional
Method in brief: (§1)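 Broth microdilution following NCCLS document M7-A4. Serial two-fold dilutions from 0.06 to 64 mcg/ml were tested. The MIC was the lowest concentration preventing visible growth, with the endpoint read with the aid of a mirror reader.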

Moraxella catarrhalis = assay: Antibacterial activity against Moraxella catarrhalis 1502 by broth microdilution method; format: functional; method in brief: as §1
Peptide deformylase [1] = biological target: T1, Peptide deformylase (Staphylococcus aureus, UniProt P68826); assay: Inhibition of Staphylococcus aureus PDF assessed as formate release from fMAS peptide substrate after 20 mins by formate dehydrogenase coupled assay
T1 sequence (P68826 whole entry): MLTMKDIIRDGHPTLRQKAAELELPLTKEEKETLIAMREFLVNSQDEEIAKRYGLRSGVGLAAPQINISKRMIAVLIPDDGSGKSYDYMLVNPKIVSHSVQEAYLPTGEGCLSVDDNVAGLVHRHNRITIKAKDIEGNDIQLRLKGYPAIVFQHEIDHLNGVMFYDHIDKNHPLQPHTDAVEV

Streptococcus pneumoniae = assay: Antibacterial activity against Streptococcus pneumoniae 1629 by broth microdilution method; format: functional; method in brief: as §1
Enterococcus faecalis = assay: Antibacterial activity against Enterococcus faecalis 7 by broth microdilution method; format: functional; method in brief: as §1
Staphylococcus aureus = assay: Antibacterial activity against Staphylococcus aureus Oxford by broth microdilution method; format: functional; method in brief: as §1
[2] = Inhibition of Haemophilus influenzae PDF assessed as formate release from fMAS peptide substrate after 20 mins by formate dehydrogenase coupled assay
Method in brief: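 Coupled assay in which formate released from the fMAS peptide is oxidized by formate dehydrogenase, reducing NAD to NADH, read as the rise in absorbance at 340. Reactions were started by adding PDF and velocities measured for 20 min at 25 °C. Values are the mean of at least 2 runs.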

Peptide deformylase [3] = biological target: T2, Peptide deformylase (Streptococcus pneumoniae serotype 4 (strain ATCC BAA-334 / TIGR4), UniProt Q9F2F0); assay: Inhibition of Streptococcus pneumoniae PDF assessed as formate release from fMAS peptide substrate after 20 mins by formate dehydrogenase coupled assay
T2 sequence (Q9F2F0 whole entry): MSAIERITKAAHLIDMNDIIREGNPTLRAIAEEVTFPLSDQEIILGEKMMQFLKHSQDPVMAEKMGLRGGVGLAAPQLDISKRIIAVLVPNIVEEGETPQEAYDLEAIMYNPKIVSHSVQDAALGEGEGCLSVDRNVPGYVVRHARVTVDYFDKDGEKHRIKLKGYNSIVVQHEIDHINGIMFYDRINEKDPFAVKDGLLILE

MIC (Haemophilus influenzae) [µg/mL] | MIC (Moraxella catarrhalis) [µg/mL] | IC50 (Peptide deformylase [1]) [nM] | MIC (Streptococcus pneumoniae) [µg/mL] | MIC (Enterococcus faecalis) [µg/mL] | MIC (Staphylococcus aureus) [µg/mL] | IC50 [2] [nM] | IC50 (Peptide deformylase [3]) [nM] | SMILES
1 (≈ 2.42 µM) | 0.125 (≈ 0.303 µM) | 3.2 | 2 (≈ 4.85 µM) | 16 (≈ 38.8 µM) | 4 (≈ 9.7 µM) | 6.9 | 0.77 | O=CN(O)C[C@@H](CC1CCCC1)C(=O)N1CCC[C@H]1C(=O)NC(=O)NCCCO
8 (≈ 16.9 µM) | ≤ 0.06 | 1 | 0.25 (≈ 0.529 µM) | 2 (≈ 4.23 µM) | 0.5 (≈ 1.06 µM) | 4.1 | 0.19 | O=CN(O)C[C@@H](CC1CCCC1)C(=O)N1CCC[C@H]1C(=O)NC(=O)NCCCc1ccccc1
0.5 (≈ 1.31 µM) | ≤ 0.06 | 5 | 2 (≈ 5.24 µM) | 4 (≈ 10.5 µM) | 2 (≈ 5.24 µM) | 10 | 1.5 | CC(C)C(=O)NC(=O)[C@@H]1CCCN1C(=O)[C@H](CC1CCCC1)CN(O)C=O
2 (≈ 4.5 µM) | ≤ 0.06 | 1.7 | 0.125 (≈ 0.281 µM) | 0.5 (≈ 1.12 µM) | 0.5 (≈ 1.12 µM) | 6.5 | 0.19 | O=CN(O)C[C@@H](CC1CCCC1)C(=O)N1CCC[C@H]1C(=O)NC(=O)NCc1ccccc1
16 (≈ 35.7 µM) | 0.5 (≈ 1.11 µM) | 1.3 | 8 (≈ 17.8 µM) | > 64 | 64 (≈ 143 µM) | 4.3 | 0.15 | O=CN(O)C[C@@H](CC1CCCC1)C(=O)N1CCC[C@H]1C(=O)NC(=O)NCCc1c[nH]cn1
0.25 (≈ 0.679 µM) | ≤ 0.06 | 2.1 | 1 (≈ 2.71 µM) | 4 (≈ 10.9 µM) | 0.5 (≈ 1.36 µM) | 6.1 | 0.46 | CNC(=O)NC(=O)[C@@H]1CCCN1C(=O)[C@H](CC1CCCC1)CN(O)C=O
1 (≈ 2.44 µM) | ≤ 0.06 | 1.2 | 0.125 (≈ 0.304 µM) | 1 (≈ 2.44 µM) | 1 (≈ 2.44 µM) | 2.4 | 0.22 | CC(C)(C)NC(=O)NC(=O)[C@@H]1CCCN1C(=O)[C@H](CC1CCCC1)CN(O)C=O
2 (≈ 4.7 µM) | 0.5 (≈ 1.18 µM) | 3.3 | 8 (≈ 18.8 µM) | > 64 | 32 (≈ 75.2 µM) | 6.3 | 0.72 | NC(=O)CCNC(=O)NC(=O)[C@@H]1CCCN1C(=O)[C@H](CC1CCCC1)CN(O)C=O
2 (≈ 4.35 µM) | ≤ 0.06 | 1.4 | 1 (≈ 2.18 µM) | > 64 | 2 (≈ 4.35 µM) | 4.7 | 0.37 | O=CN(O)C[C@@H](CC1CCCC1)C(=O)N1CCC[C@H]1C(=O)NC(=O)NCCc1cccnc1
2 (≈ 4.34 µM) | ≤ 0.06 | 1.4 | 1 (≈ 2.17 µM) | 8 (≈ 17.4 µM) | 2 (≈ 4.34 µM) | 6.1 | 0.41 | O=CN(O)C[C@@H](CC1CCCC1)C(=O)N1CCC[C@H]1C(=O)NC(=O)NCCc1cnccn1
0.25 (≈ 0.707 µM) | ≤ 0.06 | 12 | 4 (≈ 11.3 µM) | 8 (≈ 22.6 µM) | 1 (≈ 2.83 µM) | 16 | 4 | CC(=O)NC(=O)[C@@H]1CCCN1C(=O)[C@H](CC1CCCC1)CN(O)C=O
0.125 (≈ 0.353 µM) | ≤ 0.06 | 2.2 | 2 (≈ 5.64 µM) | 4 (≈ 11.3 µM) | 2 (≈ 5.64 µM) | 4.8 | 0.91 | NC(=O)NC(=O)[C@@H]1CCCN1C(=O)[C@H](CC1CCCC1)CN(O)C=O
1 (≈ 2.18 µM) | ≤ 0.06 | 1.4 | 0.5 (≈ 1.09 µM) | 4 (≈ 8.7 µM) | 1 (≈ 2.18 µM) | 5.9 | 0.35 | O=CN(O)C[C@@H](CC1CCCC1)C(=O)N1CCC[C@H]1C(=O)NC(=O)NCCc1ccccn1

Second part, the molecule before the results:

SMILES | MIC (Haemophilus influenzae) [µg/mL] | MIC (Moraxella catarrhalis) [µg/mL] | IC50 (Peptide deformylase [1]) [nM] | MIC (Streptococcus pneumoniae) [µg/mL] | MIC (Enterococcus faecalis) [µg/mL] | MIC (Staphylococcus aureus) [µg/mL] | IC50 [2] [nM] | IC50 (Peptide deformylase [3]) [nM]
COCC(=O)NC(=O)[C@@H]1CCCN1C(=O)[C@H](CC1CCCC1)CN(O)C=O | 0.125 (≈ 0.326 µM) | ≤ 0.06 | 8 | 4 (≈ 10.4 µM) | 16 (≈ 41.7 µM) | 4 (≈ 10.4 µM) | 13 | 1
O=CN(O)C[C@@H](CC1CCCC1)C(=O)N1CCC[C@H]1C(=O)NC(=O)OC1CCNCC1 | 16 (≈ 36.5 µM) | 1 (≈ 2.28 µM) | 5.9 | 8 (≈ 18.2 µM) | > 64 | > 64 | 2.7 | 1.4
O=CN(O)C[C@@H](CC1CCCC1)C(=O)N1CCC[C@H]1C(=O)NC(=O)C1CCCCC1 | 0.5 (≈ 1.19 µM) | ≤ 0.06 | 3.7 | 0.25 (≈ 0.593 µM) | 1 (≈ 2.37 µM) | 1 (≈ 2.37 µM) | 5.2 | 0.5
O=CN(O)C[C@@H](CC1CCCC1)C(=O)N1CCC[C@H]1C(=O)NC(=O)NC1CCCCC1 | 4 (≈ 9.16 µM) | ≤ 0.06 | 0.93 | 0.125 (≈ 0.286 µM) | 2 (≈ 4.58 µM) | 0.5 (≈ 1.15 µM) | 4 | 0.2
O=CN(O)C[C@@H](CC1CCCC1)C(=O)N1CCC[C@H]1C(=O)NC(=O)C1CCC1 | 1 (≈ 2.54 µM) | ≤ 0.06 | 5 | 1 (≈ 2.54 µM) | 8 (≈ 20.3 µM) | 1 (≈ 2.54 µM) | 9 | 0.7
O=CN(O)C[C@@H](CC1CCCC1)C(=O)N1CCC[C@H]1C(=O)NC(=O)NC1CCC1 | 0.5 (≈ 1.22 µM) | ≤ 0.06 | 0.9 | 0.125 (≈ 0.306 µM) | 1 (≈ 2.45 µM) | 0.125 (≈ 0.306 µM) | 1.8 | 0.3
O=CN(O)C[C@@H](CC1CCCC1)C(=O)N1CCC[C@H]1C(=O)NC(=O)C1CC1 | 0.125 (≈ 0.329 µM) | ≤ 0.06 | 2.3 | 1 (≈ 2.64 µM) | 2 (≈ 5.27 µM) | 0.5 (≈ 1.32 µM) | 5.5 | 1.2
CCOC(=O)NC(=O)[C@@H]1CCCN1C(=O)[C@H](CC1CCCC1)CN(O)C=O | 0.25 (≈ 0.652 µM) | ≤ 0.06 | 2.2 | 0.5 (≈ 1.3 µM) | 2 (≈ 5.22 µM) | 0.5 (≈ 1.3 µM) | 7.7 | 0.54
O=CN(O)C[C@@H](CC1CCCC1)C(=O)N1CCC[C@H]1C(=O)NC(=O)C1CCCC1 | 0.25 (≈ 0.613 µM) | ≤ 0.06 | 2.5 | 0.25 (≈ 0.613 µM) | 1 (≈ 2.45 µM) | 0.5 (≈ 1.23 µM) | 6.1 | 0.43
